Source: PubChem BioAssay (several laboratories)
Compounds with a hit are over-represented: about 2.9% of the library has one in this group of screens.
ABHD4 inh: inhibitors of mouse ABHD4 | Q8VD66 | purified mABHD4, FP-Rh probe fluorescence polarization | inhibition, % at 8.92 µM | 370,000 tested, 0.54% active | AID 720543;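 active means inhibition exceeding the mean over every tested compound plus 3 SD, cut at about 30% in these data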;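 further: 0% = plate median of compound wells and 100% = S159A mutant with DMSO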
Target sequence (Q8VD66 whole entry, looked up): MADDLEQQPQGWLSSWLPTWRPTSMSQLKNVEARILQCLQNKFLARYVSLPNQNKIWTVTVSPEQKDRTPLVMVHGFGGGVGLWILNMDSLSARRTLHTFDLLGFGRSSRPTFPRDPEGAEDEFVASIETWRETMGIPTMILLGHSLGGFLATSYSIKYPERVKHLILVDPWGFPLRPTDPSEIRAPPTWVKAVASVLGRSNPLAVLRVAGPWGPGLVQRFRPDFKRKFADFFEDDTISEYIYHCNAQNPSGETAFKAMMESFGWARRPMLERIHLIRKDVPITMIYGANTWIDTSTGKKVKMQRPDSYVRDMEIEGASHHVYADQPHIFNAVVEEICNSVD
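Material: mouse ABHD4 enzyme, wild type; Benchmarks: S159A mutant high control, sample median low control; Buffer or medium: HEPES pH 7.0, NaCl, Pluronic buffer; Signal: fluorescence polarization; Read-out: percent inhibition of probe binding, normalized to plate controls; Timing: pre-incubation 45 min, probe exposure 60 min, at 25 °C; Dosing: 8.92 µM, single dose.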
HTRA1 inh: blocks human HTRA1 serine peptidase; inhibition, % at 5.96 µM; AID 504803; Q92743; 340,000 tested, 0.5% active; recombinant HTRA1, FP-rhodamine activity-based probe, fluorescence polarization; in the data active means inhibition above about 36%;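 further: 0% = enzyme with DMSO and 100% = wells lacking enzyme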
TCR-CD3 inh: human TCR-CD3 binding inhibition; inhibition, % at 9.4 µM; TAMRA-labeled TCR probe fluorescence, biochemical; 360,000 tested, 0.37% active;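 further: recombinant mutant TCR 2C K166C tagged with TAMRA read by polarization; 0% = receptor in buffer alone and 100% = receptor with positive control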
PRMT1 inh: inhibitors of human PRMT1 | 370,000 tested, 1.3% active | Q99873 | inhibition, % at 2.79 µM | recombinant PRMT1, activity-based probe fluorescence polarization | AID 652257;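 active means inhibition above about 21% made by adding two undisclosed values, limit read from the data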
ATG4B inh: ATG4B (human) cysteine protease inhibition | Q9Y4P1 | ATG4B cleavage of LC3-PLA2, NBD-HPC fluorescence, 1 h | inhibition, % at 8.33 µM | 340,000 tested, 0.51% active | AID 504462; in the data active means inhibition above about 40%
SIAE primary: blocks human sialic acid acetylesterase; SIAE FP-Rh probe binding, fluorescence polarization; Q9HAT2; inhibition, % at 9.66 µM; 370,000 tested, 0.69% active;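 active means inhibition above a cutoff: mean of compounds within the control limits plus 3 SD of those, cut at about 17% in these data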;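 further: 0% = plate median of compound wells and 100% = probe without SIAE protein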
HTRA1 inh conf: HTRA1 (human) inhibition, confirmation | shares compounds with HTRA1 inh | recombinant HTRA1, FP-rhodamine activity-based probe, fluorescence polarization | inhibition, % at 5.96 µM | 1,600 tested, 66% active | AID 540248;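 active means mean inhibition over three repeats above a set limit taken from the earlier primary screen, cut at about 37% in these data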;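 further: 0% = HTRA1 with DMSO and 100% = wells lacking HTRA1; inhibitors block probe binding so polarization drops and inhibition rises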
BSA TAMRA ctr: BSA probe counter-screen for TCR-CD3 inhibitors; shares compounds with TCR-CD3 inh; TAMRA-labeled BSA probe fluorescence counterscreen; inhibition, % at 9.4 µM; 1,200 tested, 10% active; AID 652035; in the data active means inhibition above about 23%;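 further: 0% = buffer low control and 100% = reference high control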
TCR-CD3 conf: TCR-CD3 interaction inhibition, confirmation; shares compounds with TCR-CD3 inh; TAMRA-labeled TCR probe fluorescence binding assay; inhibition, % at 9.4 µM; 1,200 tested, 48% active
PRMT1 confirm: PRMT1 (human) inhibition, FP confirmation; AID 687036; shares compounds with PRMT1 inh; recombinant His-PRMT1, activity-based probe fluorescence polarization; 3,300 tested, 42% active; inhibition, % at 2.79 µM;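 active means mean inhibition across replicates above the hit cutoff derived for the earlier primary screen, cut at about 22% in these data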
ABHD4 confirm: confirmation of mouse ABHD4 inhibitors. shares compounds with ABHD4 inh. purified mABHD4, FP-Rh probe fluorescence polarization. inhibition, % at 8.92 µM. 1,800 tested, 55% active. AID 720658;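 active means mean inhibition across replicates above the hit cutoff set in the primary screen, cut at about 30% in these data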;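 further: 0% = wild-type ABHD4 with DMSO and 100% = catalytically dead S159A mutant with DMSO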
Starred values were filed as active, the others as inactive; x = no result shown. Unless noted, no stated cut-off is given here; in the data, active means inhibition above about 19%; inactive means the rest.

SMILES	ABHD4 inh	HTRA1 inh	TCR-CD3 inh	PRMT1 inh	ATG4B inh	SIAE primary	HTRA1 inh conf	ABHD4 confirm	others
Cc1nc2ccccc2c(=O)n1/N=C/c1cc(Br)cc(Br)c1O	8.8	36.2*	45.6*	0.4	23.2	1.7	95.4*	x	BSA TAMRA ctr=-11.9;TCR-CD3 conf=47.3*
CCCN1CCc2cc(O)cc3c2[C@H]1Cc1ccc(O)c(O)c1-3	68.7*	61.9*	2.6	76.7*	-8.4	14.1	48.4*	29.6*
CCN(CC)C(=O)c1ccc2c(c1)C1C=CCC1C(C(=O)O)N2 (configuration not stated)	53.7*	59.3*	23.9*	49.0*	10.1	16.9	54.6*	x
CCN(CC)C(=O)c1ccc2c(c1)C1C(Cl)C(Sc3ccccc3[N+](=O)[O-])CC1C(C(=O)O)N2 (configuration not stated)	x	78.1*	x	x	13.3	x	76.7*	x
CC(C)Nc1ccc(Nc2ccccc2)cc1	43.1*	69.2*	-2.8	25.4*	0.6	12.1	53.0*	34.5*	PRMT1 confirm=69.7*
C[C@H]1CNCCN1c1ccc(N2CC[C@H](O)C2)c(C#N)c1	0.6	x	10.5	-0.8	x	12.0	x	x
COC(=O)C1C(c2ccc(I)cc2)CC2CCC1N2C (configuration not stated)	2.6	x	-4.0	-2.1	x	1.2	x	x
Cc1cc(N2CCNC[C@H]2C)ccc1N1CCN[C@H](C)C1	-5.8	x	2.2	-2.2	x	-1.4	x	x
N#Cc1ccc(NC(=S)N2Cc3cc(Br)ccc3-n3nncc3C2)cc1	-6.3	x	8.6	-3.2	x	0.9	x	x
CN(C)C1C(=O)C(C(N)=O)=C(O)C2(O)C(=O)C3=C(O)c4c(O)cccc4C(C)(O)C3CC12 (configuration not stated)	x	8.6	x	x	-1.1	x	x	x
CN(C)[C@@H]1C(=O)C(C(N)=O)=C(O)[C@@]2(O)C(=O)C3=C(O)c4c(O)cccc4[C@@](C)(O)C3[C@H](O)C12 (some centres not stated)	68.0*	42.9*	27.3*	36.5*	11.7	16.9	11.0	21.8	BSA TAMRA ctr=-2.5;TCR-CD3 conf=10.9
CC1=C(O)C(=O)C=C2C1=CC=C1C2(C)CCC2(C)C3CC(C)(C(=O)O)CCC3(C)CCC12C (configuration not stated)	49.4*	48.2*	2.0	34.7*	25.4	12.8	44.5*	48.4*	PRMT1 confirm=49.8*
CC(Cc1ccc(O)cc1)NCC(O)c1ccc(O)c(O)c1 (configuration not stated)	53.0*	53.6*	7.5	25.2*	x	9.1	53.2*	60.1*	PRMT1 confirm=10.6
O=c1c2ccccc2nc(/C=C/c2ccccc2)n1-c1ccc(O)cc1	-12.5	-36.3	-3.4	-0.7	3.6	-13.6	x	x
COc1ccccc1N	6.9	x	2.9	-2.5	x	-3.5	x	x
O=c1c2ccccc2nc(/C=C/c2ccc(O)c(O)c2)n1-c1ccccc1	19.0	64.4*	4.5	14.9	21.3	-9.9	87.1*	x
C=CCn1c(O)c(C=Nc2ccc(F)cc2)c(=O)[nH]c1=O	0.7	3.2	0.1	6.7	3.5	-5.6	x	x
C=CCn1c(O)c(C=Nc2ccc(N(CC)CC)cc2)c(=O)[nH]c1=O	56.7*	36.2*	16.0	22.4*	12.3	14.4	3.5	2.8
CC(C)(C)c1cc(O)ccc1O	6.4	x	-2.3	10.1	x	4.6	x	x
O=C(N/N=C1/CN2CCC1CC2)c1cc2ccccc2cc1O	38.7*	54.9*	9.2	1.7	-14.1	17.2*	11.9	18.6
O=C(NCCN1CCC2(CC1)C(=O)NCN2c1ccccc1)c1cccc(F)c1	-0.8	x	9.9	0.2	x	0.8	x	x
